Data set [1] has as its system PBMC. Description: Inhibition of HuR in anti-CD3 and anti-CD28-stimulated human PBMC assessed as reduction of cytoplasmic protein level after 48 hrs by confocal microscopy. It counts as functional, cell-based.
Data set [2] has as its system Monocyte. Description: Inhibition of IL1-beta expression in LPS/INF-gamma-stimulated human primary monocytes by ELISA. It counts as functional. (In general: ELISA stands for enzyme-linked immunosorbent assay.)
Data set [3] concerns Monocyte. Nature of the data set: Inhibition of COX-2 expression in LPS/INF-gamma-stimulated human primary monocytes up to 30 uM by ELISA. It counts as functional.
In data set [4] the test system is Monocyte. Description: Inhibition of COX-2 gene expression in LPS/INF-gamma-stimulated human primary monocytes up to 30 uM by RT-PCR analysis. It is filed as functional.
A short description of data set [5]: Cytotoxicity against human PBMC assessed as cell viability at 50 uM after 48 hrs relative control. It is filed as cell-based. The note with it: read-out: Activity. In short, it runs like this: (§1)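 Freshly isolated human PBMCs activated with soluble anti-CD3 plus anti-CD28 and exposed to compound for 48 h. Viability expressed as percent of DMSO control.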
Data set [6] concerns Monocyte. Description: Inhibition of IL-6 expression in LPS/INF-gamma-stimulated human primary monocytes up to 30 uM by ELISA. It is filed as functional.
Data set [7] relates to Monocyte. Nature of the data set: Inhibition of IL1-beta gene expression in LPS/INF-gamma-stimulated human primary monocytes up to 30 uM by RT-PCR analysis. It is filed as functional.
In data set [8] the test system is Monocyte. Nature of the data set: Inhibition of IL1-beta expression in LPS/INF-gamma-stimulated human primary monocytes up to 30 uM by ELISA. It is filed as functional.
The subject of data set [9] is Monocyte. Nature of the data set: Inhibition of IL-6 gene expression in LPS/INF-gamma-stimulated human primary monocytes up to 30 uM by RT-PCR analysis. It counts as functional.
Data set [10] deals with T1, ELAV-like protein 1 (Homo sapiens, UniProt Q15717). Description: Inhibition of recombinant HuR RRM1/RRM2 domain assessed as protein interaction with TMR-labeled A/U-rich element of TNFalpha by confocal fluctuation spectroscopy. In short, it runs like this: (§2)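 Binding followed as fluorescence anisotropy by 2D-FIDA, converted to fraction bound. Inhibition curves simulated from the fitted HuR–RNA Kd, with actual RNA, HuR and compound levels as boundary conditions. Ten measurements averaged; at least three independent experiments.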
T1 sequence (Q15717 whole entry, the tested form may be a part): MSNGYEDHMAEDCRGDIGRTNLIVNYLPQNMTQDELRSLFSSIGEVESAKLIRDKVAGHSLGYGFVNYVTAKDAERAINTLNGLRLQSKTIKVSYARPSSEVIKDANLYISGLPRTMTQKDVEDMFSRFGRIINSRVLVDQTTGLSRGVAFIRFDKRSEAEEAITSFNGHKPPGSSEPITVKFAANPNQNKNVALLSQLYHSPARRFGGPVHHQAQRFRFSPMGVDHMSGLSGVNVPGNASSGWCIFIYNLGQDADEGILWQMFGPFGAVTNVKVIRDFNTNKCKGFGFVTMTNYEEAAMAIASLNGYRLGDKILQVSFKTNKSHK

Data set [11] has as its target T1, ELAV-like protein 1. Description: Inhibition of recombinant full length HuR assessed as inhibition of protein-IL-2 A/U-rich element interaction-associated release of particle number at 2 uM by 2D-FIDA.
Data set [12] can be described thus: Cytotoxicity against human PBMC assessed as cell viability at 25 uM after 48 hrs relative control. It is filed as cell-based. The note with it: read-out: Activity. In short, it runs like this:
as §1

Data set [13] concerns the target T1, ELAV-like protein 1. Nature of the data set: Binding affinity recombinant HuR RRM1/RRM2 domain by confocal fluctuation spectroscopy. In short, it runs like this: as §2
Data set [14] concerns the target T1, ELAV-like protein 1. Description: Inhibition of recombinant HuR RRM1/RRM2 domain assessed as protein dimerization with TMR-labeled A/U-rich element of IL-2 by confocal fluctuation spectroscopy.
Data set [15] deals with Myosin light chain kinase, smooth muscle (Homo sapiens, UniProt Q15746). Description: Inhibition of MYLK.
Sequence of Myosin light chain kinase, smooth muscle (Q15746 whole entry, the tested form may be a part): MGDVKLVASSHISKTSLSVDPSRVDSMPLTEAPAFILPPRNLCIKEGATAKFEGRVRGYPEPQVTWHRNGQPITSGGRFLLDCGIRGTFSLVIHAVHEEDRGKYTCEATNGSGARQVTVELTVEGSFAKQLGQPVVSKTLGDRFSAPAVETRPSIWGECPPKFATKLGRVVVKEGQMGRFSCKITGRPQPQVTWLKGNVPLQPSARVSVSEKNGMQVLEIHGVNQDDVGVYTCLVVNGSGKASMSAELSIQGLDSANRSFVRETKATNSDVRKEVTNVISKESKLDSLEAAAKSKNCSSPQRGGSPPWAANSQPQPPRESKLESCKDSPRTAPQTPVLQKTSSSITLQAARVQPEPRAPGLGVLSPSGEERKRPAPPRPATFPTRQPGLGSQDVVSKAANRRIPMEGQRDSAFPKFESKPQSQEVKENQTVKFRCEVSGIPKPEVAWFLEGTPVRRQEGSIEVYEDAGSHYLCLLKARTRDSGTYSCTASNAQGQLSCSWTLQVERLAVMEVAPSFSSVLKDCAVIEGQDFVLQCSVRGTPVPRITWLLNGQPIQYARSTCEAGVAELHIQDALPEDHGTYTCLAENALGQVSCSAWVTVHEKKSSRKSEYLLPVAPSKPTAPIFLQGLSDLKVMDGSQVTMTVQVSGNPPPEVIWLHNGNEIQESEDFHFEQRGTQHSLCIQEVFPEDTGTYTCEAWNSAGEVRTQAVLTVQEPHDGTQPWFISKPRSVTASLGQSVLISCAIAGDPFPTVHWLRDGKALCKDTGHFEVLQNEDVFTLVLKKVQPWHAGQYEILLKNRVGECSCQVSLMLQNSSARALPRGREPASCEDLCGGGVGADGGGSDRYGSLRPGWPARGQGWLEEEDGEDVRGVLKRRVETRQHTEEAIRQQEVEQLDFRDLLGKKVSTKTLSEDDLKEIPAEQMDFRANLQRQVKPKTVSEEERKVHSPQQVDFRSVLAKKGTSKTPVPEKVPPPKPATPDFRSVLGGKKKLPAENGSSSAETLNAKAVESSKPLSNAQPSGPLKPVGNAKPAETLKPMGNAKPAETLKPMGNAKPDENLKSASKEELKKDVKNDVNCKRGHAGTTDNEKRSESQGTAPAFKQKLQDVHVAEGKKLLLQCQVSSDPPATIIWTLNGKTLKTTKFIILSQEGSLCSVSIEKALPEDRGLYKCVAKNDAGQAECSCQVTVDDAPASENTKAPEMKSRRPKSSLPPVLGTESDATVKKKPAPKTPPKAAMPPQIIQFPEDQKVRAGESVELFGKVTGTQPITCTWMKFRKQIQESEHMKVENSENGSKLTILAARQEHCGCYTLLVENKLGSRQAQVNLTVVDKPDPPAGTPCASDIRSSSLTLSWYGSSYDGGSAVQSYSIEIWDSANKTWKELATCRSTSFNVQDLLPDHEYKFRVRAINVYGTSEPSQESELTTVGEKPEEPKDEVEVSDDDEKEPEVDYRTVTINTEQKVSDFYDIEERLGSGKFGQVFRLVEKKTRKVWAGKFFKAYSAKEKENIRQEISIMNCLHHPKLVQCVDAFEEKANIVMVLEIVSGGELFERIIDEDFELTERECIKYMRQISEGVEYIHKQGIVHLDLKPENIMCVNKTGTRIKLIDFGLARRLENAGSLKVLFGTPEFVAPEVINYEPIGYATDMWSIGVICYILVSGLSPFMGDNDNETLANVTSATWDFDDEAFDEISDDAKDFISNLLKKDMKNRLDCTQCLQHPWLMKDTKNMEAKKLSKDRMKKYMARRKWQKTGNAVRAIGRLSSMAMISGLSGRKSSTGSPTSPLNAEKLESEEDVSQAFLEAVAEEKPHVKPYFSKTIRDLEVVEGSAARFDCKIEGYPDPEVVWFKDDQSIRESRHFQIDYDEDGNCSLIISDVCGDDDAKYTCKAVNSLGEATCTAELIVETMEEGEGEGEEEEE
Data set [16] concerns the target T1, ELAV-like protein 1. Nature of the data set: Inhibition of recombinant HuR RRM1/RRM2 domain assessed as protein dimerization with TMR-labeled A/U-rich element of TNFalpha by confocal fluctuation spectroscopy.
In data set [17] the test system is Monocyte. Nature of the data set: Inhibition of IL-6 gene expression in LPS/INF-gamma-stimulated human primary monocytes by RT-PCR analysis.
In data set [18] the test system is Monocyte. Description: Inhibition of IL1-beta gene expression in LPS/INF-gamma-stimulated human primary monocytes by RT-PCR analysis.
Data set [19] deals with T1, ELAV-like protein 1. Description: Inhibition of recombinant HuR RRM1/RRM2 domain assessed as protein interaction with TMR-labeled A/U-rich element of IL-2 by confocal fluctuation spectroscopy. The essentials: as §2
Data set [20] deals with Monocyte. Nature of the data set: Inhibition of COX-2 gene expression in LPS/INF-gamma-stimulated human primary monocytes by RT-PCR analysis.
In data set [21] the test system is PBMC. Nature of the data set: Inhibition of HuR in anti-CD3 and anti-CD28-stimulated human PBMC assessed as reduction of cytoplasmic protein level at 25 uM after 48 hrs by confocal microscopy. It counts as functional, cell-based.
Data set [22] has as its system Monocyte. Description: Inhibition of IL-6 expression in LPS/INF-gamma-stimulated human primary monocytes by ELISA. It counts as functional.
For data set [23], the system named is Monocyte. Description: Inhibition of COX-2 expression in LPS/INF-gamma-stimulated human primary monocytes by ELISA. It counts as functional.

Activity calls are given as the source filed them. The rule behind the calls is not given here.

One may read the Kd as a measure of binding affinity in units of concentration. By IC50 is commonly meant the concentration needed to halve the response being measured. A high value points to weaker potency in that assay.

For the compound `Cc1cc(O)c2c(O)cccc2c1-c1cc(=O)cc(O)o1` [DEHYDROMUTACTIN], the inhibition entry with PBMC [1] is “Dose-dependent effect”. Further, the inhibition result with Monocyte [2], with Monocyte [3], with Monocyte [4], in the data set on Monocyte [6], in the data set on Monocyte [7] and in the data set with Monocyte [8] was “inactive” throughout. The inhibition entry with Monocyte [9] was “inactive”. The viability at 48 h, 50 µM in data set [5] came out at 97%.
Take `Cc1cc(O)cc2cc3c(c(O)c12)C(=O)CCC3O` (stereo unspecified): the inhibition entry in the data set on PBMC [1] was “inactive”.
With `Cc1occ2c1C(=O)c1c(O)ccc(O)c1C2`, the Kd at ELAV-like protein 1 [10] came out at 14 nM; on ELAV-like protein 1 [13], 420 nM; on ELAV-like protein 1 [14], 0.1 nM; at ELAV-like protein 1 [16] it was 0.1 nM; at ELAV-like protein 1 [19], 230 nM. In addition, the inhibition entry on ELAV-like protein 1 [11] was “Active”. In addition, the inhibition entry in the data set with Monocyte [2], with Monocyte [22] and in the data set on Monocyte [23] was “Dose-dependent effect” each time. Moreover, in data set [12], the viability at 48 h, 25 µM is 94%. The IC50 turned out to be 10000 nM in data set [15], 2400 nM with Monocyte [17], 3700 nM in the data set with Monocyte [18] and 2100 nM in the data set with Monocyte [20]. Besides, in the data set on PBMC [21], the inhibition entry is “inactive”.
For `Cc1cc(O)cc2oc(Cc3cc(O)cc(=O)o3)cc(=O)c12`, the inhibition entry with Monocyte [2], in the data set on Monocyte [3], in the data set on Monocyte [4], with Monocyte [6], in the data set with Monocyte [8] and with Monocyte [9] was “inactive” throughout.
